Assay results published in article PMC10794003 (European journal of medicinal chemistry, 2023).
“Also recorded” adds a separate entry of the source.

The compounds below were run on Nrf2 target genes GSTM3, NQO1, or HMOX1 in NCM460D cells (assay: RT-qPCR of Nrf2 target genes in NCM460D cells). Conditions: 24 h incubation at 1, 10 and 100 μM, RT-PCR.
Type: cell-based
In short: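 NCM460D cells exposed to test compound at 1, 10 and 100 μM for 24 h. Positive controls were a reference Keap1-Nrf2 PPI inhibitor (1, 10, 100 μM) and CDDO (10 and 100 nM); 0.1 % DMSO served as the negative control. RNA was quantified, reverse-transcribed to cDNA, and GSTM3, NQO1 and HMOX1 were measured by RT-qPCR, normalized to endogenous GAPDH.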

SMILES | transcriptional induction of Nrf2 target genes NQO1, GSTM3 and HMOX1
Cc1ccc(S(=O)(=O)N(CC(=O)O)c2cc(OCC(=O)O)c(N(CC(=O)O)S(=O)(=O)c3ccc(C)cc3)c3ccccc23)cc1 [compound 18, 2,2′-((2-(Carboxymethoxy)naphthalene-1,4-diyl)bis(tosylazanediyl))diacetic acid] | similarly high effects
Cc1ccc(S(=O)(=O)N(CC(=O)O)c2cc(CCC(=O)O)c(N(CC(=O)O)S(=O)(=O)c3ccc(C)cc3)c3ccccc23)cc1 [17b, 2,2′-((2-(2-Carboxyethyl)naphthalene-1,4-diyl)bis(tosylazanediyl))diacetic acid] | similarly high effects
Cc1ccc(S(=O)(=O)N(CC(=O)O)c2ccc(N(CC(=O)O)S(=O)(=O)c3ccc(C)cc3)c(OCC(=O)O)c2)cc1 [8g, 2,2′-((2-(Carboxymethoxy)-1,4-phenylene)bis(tosylazanediyl))diacetic acid] | less transcriptional induction; also recorded: relatively low expressions
